Assay results as given in ChEMBL document CHEMBL1123614, “Effects of [(N-alkyl-1,3-dioxo-1H,3H-isoindolin-5-yl)oxy]alkanoic acids, [(N-alkyl-1-oxo-1H,3H-isoindolin-5-yl)oxy]butanoic acids, and related derivatives on chloride influx in primary astroglial cultures” (J Med Chem, 1987).

Key:
Format in all cases: functional, organism-based
Rattus norvegicus [1] = species on record: Rattus norvegicus; test: Reduction of Astrocyte intracellular chloride concentration at 0.1 mM.
How it was run: (§1)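 Primary rat astrocyte cultures (1–4-day-old Sprague-Dawley pups, oligodendrocytes not removed, >90% astrocytes) grown 3–5 weeks in serum BME. Cells equilibrated 60 min at 37 °C in chloride-HCO3 Hepes medium. Cells washed with ice-cold 0.32 M sucrose. Counts, minus time-0 background, normalized to Lowry protein. Reported as % of vehicle control ± SD, n = 4.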

Rattus norvegicus [2] = species on record: Rattus norvegicus; test: Reduction of Astrocyte intracellular chloride concentration at 0.05 mM.; how it was run: as §1
Rattus norvegicus [3] = species on record: Rattus norvegicus; test: Reduction of Astrocyte intracellular chloride concentration at 1 mM.; how it was run: as §1
Rattus norvegicus [4] = species on record: Rattus norvegicus; test: Reduction of Astrocyte intracellular chloride concentration at 0.01 mM.; how it was run: as §1
Rattus norvegicus [5] = species on record: Rattus norvegicus; test: Reduction of Astrocyte intracellular chloride concentration at 0.05 mM; No data.; how it was run: as §1
[6] = 0.5 mM, in the assay text read “0.5 mM” for “0.05 mM”

Row | SMILES | Concentration (Rattus norvegicus [1]) [%] | Concentration (Rattus norvegicus [2]; 0.05 mM) [%] | further results
1 | O=C(O)CCCOc1ccc(C(=O)NC2CCCC2)cc1Br | 74 | – | –
2 | O=C(O)CCCOc1ccc2c(c1)C(=O)N(CCCCO)C2=O | 106 | 101 | –
3 | O=C(O)CCCOc1c(Cl)cc2c(c1Cl)C(=O)N(C1CCCC1)C2=O | 94 | – | –
4 | O=C(O)CCCOc1ccc2c(c1)C(=O)N(C1CCCC1)C2=O | 101 | – | –
5 | O=C(O)CCCOc1ccc2c(c1)C(=O)N(C1CCCCC1)C2=O | 105 | – | –
6 | CCCCCCN1C(=O)c2ccc(OCCCC(=O)O)cc2C1=O | 109 | – | Concentration (Rattus norvegicus [2]; [6]): 118%
7 | CCCCN1C(=O)c2cc(OCCCC(=O)O)c(Cl)c(Cl)c2C1=O | 86 | – | Concentration (Rattus norvegicus [2]; [6]): 74%
8 | C=C(CC)C(=O)c1ccc(OCC(=O)O)c(Cl)c1Cl | 78 | – | –
9 | CN1C(=O)c2cc(OCCCC(=O)O)c(Cl)c(Cl)c2C1=O | 91 | – | –
10 | O=C(O)COc1ccc2c(c1)C(=O)N(C1CCCC1)C2=O | 91 | 92 | –
11 | O=C(O)CCCOc1ccc2c(c1Cl)C(=O)N(C1CCCC1)C2=O | 107 | – | –
12 | CN1Cc2cc(OCCCC(=O)O)ccc2C1=O | 84 | – | –
13 | O=C(O)CCCOc1cc2c(c(Cl)c1Cl)C(=O)N(C1CCCC1)C2=O | 97 | – | –
14 | CCCCCN1C(=O)c2ccc(OCCCC(=O)O)cc2C1=O | 85 | 77 | –
15 | CCCCN1Cc2cc(OCCCC(=O)O)ccc2C1=O | 97 | 76 | –
16 | CN(C(=O)c1ccc(OCCCC(=O)O)c(Cl)c1Cl)C1CCCC1 | 79 | – | –
17 | CCCCN1C(=O)c2ccc(OCCCC(=O)O)cc2C1=O | 88 | 69 | –

Row | SMILES | Concentration (Rattus norvegicus [1]) [%] | Concentration (Rattus norvegicus [2]; 0.05 mM) [%] | further results
18 | O=C(O)CCCOc1ccc(C(=O)NC2CCCC2)cc1Cl | 83 | – | –
19 | O=C(O)COc1ccc2c(c1)C(=O)N(C1CCCCC1)C2=O | 94 | 87 | –
20 | CCN1C(=O)c2ccc(OCCCC(=O)O)cc2C1=O | 104 | 76 | –
21 | O=C(O)CCCOc1ccc2c(c1)C(=O)N(CCCO)C2=O | 75 | 83 | –
22 | CCCCN1C(=O)c2cc(Cl)c(OCCCC(=O)O)cc2C1=O | 95 | – | Concentration (Rattus norvegicus [2]; [6]): 81%
23 | O=C(O)CCCOc1ccc2c(c1)C(=O)NC2=O | 93 | 88 | –
24 | CCCN1C(=O)c2cc(OCCCC(=O)O)c(Cl)c(Cl)c2C1=O | 74 | – | Concentration (Rattus norvegicus [2]; [6]): 89%
25 | CCN1C(=O)c2cc(OCCCC(=O)O)c(Cl)c(Cl)c2C1=O | 103 | – | Concentration (Rattus norvegicus [2]; [6]): 83%
26 | O=C(O)CCCOc1cc2c(cc1Cl)C(=O)N(C1CCCC1)C2=O | 111 | – | –
27 | O=C(O)CCCOc1ccc(C(=O)NC2CCCC2)c(Cl)c1Cl | 93 | 78 | –
28 | O=C(O)CCCOc1cc2c(cc1Cl)C(=O)N(C1CCCC1)C2 | 115 | – | –
29 | CN1C(=O)c2ccc(OCCCC(=O)O)cc2C1=O | 90 | 118 | –
30 | CCCN1C(=O)c2ccc(OCCCC(=O)O)cc2C1=O | 67 | 80 | –
31 | NS(=O)(=O)c1cc(C(=O)O)c(NCc2ccco2)cc1Cl | 79 | – | Concentration (Rattus norvegicus [3]): 21%
32 | CCN1Cc2cc(OCCCC(=O)O)ccc2C1=O | 67 | – | Concentration (Rattus norvegicus [4]): 109%; Concentration (Rattus norvegicus [5]): 93%; Concentration (Rattus norvegicus [2]; [6]): 67%; Concentration (Rattus norvegicus [3]): 57%
33 | CCCN1C(=O)c2ccc(OCC(=O)O)cc2C1=O | 103 | 110 | –
34 | CCCN1Cc2cc(OCCCC(=O)O)ccc2C1=O | 98 | 76 | –
